Data: article PMC8897028 (Acta Pharmaceutica Sinica. B, 2021)
One block for each compound: values may come before it.

How the values were obtained:
C57BL/6J mice = experiment: ear swelling and chronic pruritus model induced by TRPV3 agonist carvacrol; type: in vivo, mouse; settings: 3% carvacrol only; recorded 1 h on day 7
Summary of the method: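 Male C57BL/6J mice, 8–10 weeks old, were acclimatised for at least one week at 22 ± 2 °C on a 12 h light/dark cycle. The right ear received topical 3% carvacrol in ethanol/olive oil (4/1, v/v) once daily for 6 days. Test compound (1.0 mmol/L in 50 μL solvent) was applied 30 min after carvacrol; vehicle was solvent with 1% DMSO. Scratching was recorded for 1 h on day 7; n = 6–8 mice per group.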

HaCaT cells [1] = experiment: cell death assay; type: cell-based, human; settings: carvacrol 300 μmol/L alone; 12 h
Summary of the method: (§1)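 HEK293 cells 12 h after hTRPV3 transfection, or HaCaT cells, were seeded in six-well plates, randomly split into 6 groups, and treated 12 h in culture medium. Cells were detached with 0.25% trypsin (HEK293 1 min; HaCaT 7 min), centrifuged, and stained 30 min in PBS with Hoechst and PI. Five random fields per group were imaged. Death ratio = PI-labelled over Hoechst-labelled nuclei, averaged over five images; n = 4.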

[2] = test system: HEK293 cells expressing hTRPV3; experiment: cell death assay; type: cell-based, human; settings: 12 h, n = 4
Summary of the method: as §1

mTRPV3 H426A = biological target: T1, mTRPV3 H426A (Mus musculus, UniProt Q8K424, H426A); experiment: whole-cell patch-clamp of mTRPV3 H426A mutant in HEK293 cells; type: cell-based
T1 sequence (Q8K424 1-791 H426A): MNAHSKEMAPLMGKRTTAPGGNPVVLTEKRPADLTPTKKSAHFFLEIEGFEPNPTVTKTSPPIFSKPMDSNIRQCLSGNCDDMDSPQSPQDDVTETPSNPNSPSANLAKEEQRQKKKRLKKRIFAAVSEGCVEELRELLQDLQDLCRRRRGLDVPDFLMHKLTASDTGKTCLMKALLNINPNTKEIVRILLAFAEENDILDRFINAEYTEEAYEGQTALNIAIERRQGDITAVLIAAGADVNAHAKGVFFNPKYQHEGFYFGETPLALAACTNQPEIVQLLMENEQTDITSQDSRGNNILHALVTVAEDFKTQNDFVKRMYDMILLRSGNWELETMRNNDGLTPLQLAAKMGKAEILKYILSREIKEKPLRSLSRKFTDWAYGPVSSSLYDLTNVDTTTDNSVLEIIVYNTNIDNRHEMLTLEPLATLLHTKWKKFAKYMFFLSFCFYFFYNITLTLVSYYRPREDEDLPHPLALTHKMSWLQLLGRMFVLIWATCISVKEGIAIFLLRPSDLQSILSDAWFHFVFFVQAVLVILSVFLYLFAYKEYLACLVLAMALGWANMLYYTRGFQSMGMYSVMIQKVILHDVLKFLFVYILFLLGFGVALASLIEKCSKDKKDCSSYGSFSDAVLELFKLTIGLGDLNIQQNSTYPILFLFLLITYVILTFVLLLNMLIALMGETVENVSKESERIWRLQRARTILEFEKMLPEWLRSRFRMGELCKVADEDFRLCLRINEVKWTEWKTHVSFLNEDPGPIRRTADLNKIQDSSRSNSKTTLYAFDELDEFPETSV
Summary of the method: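 The sequence-confirmed site-directed mTRPV3 mutant was transiently expressed in HEK293 cells, and EGFP-positive cells were recorded whole-cell 18 h post-transfection. Cells were held at 0 mV with 500-ms ramps from −100 to +100 mV every 2 s, at 22–24 °C. Compounds were diluted in perfusion solution.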

[3] = test system: HEK293 cells expressing hTRPV3; experiment: cell proliferation MTT assay, HEK293 cells transfected with hTRPV3; type: cell-based, human; settings: carvacrol 300 μmol/L, 24 h
Summary of the method: (§2)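 hTRPV3-transfected HEK293 or HaCaT cells were plated at 5 × 10^3 per well for 24 h, then exposed 24 h to TRPV3 activator and/or inhibitor in culture medium. MTT (5 mg/mL solution) was added for 4 h. Medium was removed, formazan dissolved in DMSO, and absorbance read at 490 nm.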

HaCaT cells [4] = experiment: cell proliferation MTT assay, HaCaT cells; type: cell-based, human; settings: carvacrol 300 μmol/L, 24 h
Summary of the method: as §2

hTRPV3 = biological target: T2, hTRPV3 (Homo sapiens, UniProt Q8NET8); experiment: inside-out single-channel recordings of HEK293 cells overexpressing hTRPV3; type: biochemical
T2 sequence (Q8NET8 1-790): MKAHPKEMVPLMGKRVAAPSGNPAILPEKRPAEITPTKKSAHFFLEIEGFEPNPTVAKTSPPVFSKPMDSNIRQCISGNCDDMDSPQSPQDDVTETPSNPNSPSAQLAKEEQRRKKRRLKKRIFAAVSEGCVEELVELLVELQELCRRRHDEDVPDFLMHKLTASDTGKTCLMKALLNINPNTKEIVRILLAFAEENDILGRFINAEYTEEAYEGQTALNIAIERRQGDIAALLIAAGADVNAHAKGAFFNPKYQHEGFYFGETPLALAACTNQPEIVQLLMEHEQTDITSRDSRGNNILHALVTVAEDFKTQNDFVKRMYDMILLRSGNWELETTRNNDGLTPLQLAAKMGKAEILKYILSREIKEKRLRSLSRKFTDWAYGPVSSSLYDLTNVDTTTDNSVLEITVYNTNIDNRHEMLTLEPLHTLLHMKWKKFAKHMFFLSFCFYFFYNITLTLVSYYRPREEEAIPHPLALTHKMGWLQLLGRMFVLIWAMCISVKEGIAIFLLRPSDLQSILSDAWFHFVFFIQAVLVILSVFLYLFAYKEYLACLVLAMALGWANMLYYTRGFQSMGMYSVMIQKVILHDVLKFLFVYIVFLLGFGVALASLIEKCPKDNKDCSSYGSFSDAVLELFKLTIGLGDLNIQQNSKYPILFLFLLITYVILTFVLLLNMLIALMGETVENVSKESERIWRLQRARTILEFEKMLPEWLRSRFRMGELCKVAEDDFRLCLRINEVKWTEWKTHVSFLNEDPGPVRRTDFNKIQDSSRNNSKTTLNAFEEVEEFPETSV
Summary of the method: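 Inside-out patches from EGFP-identified HEK293 cells, 18 h after hTRPV3 transfection, used 6–10 MΩ pipettes. Patches were held at 0 mV, then stepped to +80 mV. Currents were sampled at 10 kHz, filtered at 2.9 kHz, at 22–24 °C. All-points histograms were Gaussian-fitted for conductance and mean open probability; n = 4.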

hTRPA1 = hTRPA1 (Homo sapiens, UniProt O75762); experiment: whole-cell patch-clamp of TRPA1 currents in HEK293 cells; type: cell-based; settings: ruthenium red 20 μmol/L; current activated by AITC 300 μmol/L
Summary of the method: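 Human channel cDNAs were transiently transfected into HEK293 cells with Lipofectamine 2000. EGFP-positive cells were recorded whole-cell 18 h later at 22–24 °C with ~4.0 MΩ fire-polished pipettes. Cells were held at 0 mV with 500-ms ramps from −100 to +100 mV every 2 s. Test compound in perfusion solution was co-applied with agonist, and average current inhibition was summarised; n = 4–6.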

Sequence of hTRPA1 (O75762 whole entry, the tested form may be a part): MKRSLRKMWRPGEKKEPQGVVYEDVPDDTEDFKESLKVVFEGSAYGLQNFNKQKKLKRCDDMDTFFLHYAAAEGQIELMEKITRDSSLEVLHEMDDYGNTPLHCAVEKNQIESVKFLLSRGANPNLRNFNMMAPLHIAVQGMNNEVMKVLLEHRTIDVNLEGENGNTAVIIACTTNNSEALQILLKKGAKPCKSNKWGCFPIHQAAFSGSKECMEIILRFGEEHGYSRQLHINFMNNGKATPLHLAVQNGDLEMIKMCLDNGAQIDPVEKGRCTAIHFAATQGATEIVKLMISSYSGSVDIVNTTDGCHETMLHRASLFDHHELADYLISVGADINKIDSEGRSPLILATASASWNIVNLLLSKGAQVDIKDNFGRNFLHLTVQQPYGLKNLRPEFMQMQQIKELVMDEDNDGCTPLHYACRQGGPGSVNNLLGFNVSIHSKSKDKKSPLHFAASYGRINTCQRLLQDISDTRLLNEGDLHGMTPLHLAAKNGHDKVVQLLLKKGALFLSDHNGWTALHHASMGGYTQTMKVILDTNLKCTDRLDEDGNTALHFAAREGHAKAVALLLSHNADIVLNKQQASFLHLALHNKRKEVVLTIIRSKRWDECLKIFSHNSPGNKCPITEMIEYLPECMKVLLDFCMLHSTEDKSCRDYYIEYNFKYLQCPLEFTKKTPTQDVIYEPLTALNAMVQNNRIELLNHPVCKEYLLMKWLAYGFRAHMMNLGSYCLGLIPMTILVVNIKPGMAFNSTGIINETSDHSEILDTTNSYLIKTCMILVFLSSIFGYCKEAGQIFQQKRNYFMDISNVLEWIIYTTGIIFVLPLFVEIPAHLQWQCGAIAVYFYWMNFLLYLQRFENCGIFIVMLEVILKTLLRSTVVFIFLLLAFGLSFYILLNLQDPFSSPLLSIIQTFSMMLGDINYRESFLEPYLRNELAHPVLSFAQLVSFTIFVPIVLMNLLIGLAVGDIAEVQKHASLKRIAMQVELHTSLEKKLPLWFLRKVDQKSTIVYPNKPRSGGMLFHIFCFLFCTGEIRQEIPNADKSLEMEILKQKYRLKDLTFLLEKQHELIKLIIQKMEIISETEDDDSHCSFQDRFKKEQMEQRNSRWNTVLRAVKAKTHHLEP

SMILES: Cc1ccc(C(C)C)cc1O [carvacrol, reference compound]
number of scratching bouts (C57BL/6J mice): 113.0 ± 16.9
cell death ratio (HaCaT cells [1]): 13.0 ± 2.1%
cell death ratio ([2]; carvacrol 300 μmol/L alone, vehicle 5.3 ± 0.5%): 21.1 ± 1.9%
activation of H426A mutant current (mTRPV3 H426A; carvacrol 300 μmol/L): activated
cell proliferation [3]: suppressed the cell proliferation
cell proliferation (HaCaT cells [4]): suppressed the cell proliferation
increase of channel open probability versus vehicle (hTRPV3; carvacrol 300 μmol/L alone): about 90 fold
single channel conductance (hTRPV3; carvacrol 300 μmol/L alone): 168.4 ± 2.1 pS
channel open probability (hTRPV3; carvacrol 300 μmol/L alone, vehicle control 0.3 ± 0.2%): 26.9 ± 5.5%

activation of H426A mutant channel (mTRPV3 H426A; 2-APB 50 μmol/L): not activated
SMILES: NCCOB(c1ccccc1)c1ccccc1 [2-APB, 2-aminoethoxydiphenyl borate, reference compound]

SMILES: N.N.N.N.N.N.N.N.N.N.N.N.N.N.[Cl-].[Cl-].[Cl-].[Cl-].[Cl-].[Cl-].[O-2].[O-2].[Ru+3].[Ru+3].[Ru+4] [ruthenium red, reference compound]
cell death ratio ([2]; ruthenium red positive control with carvacrol 300 μmol/L): 14.3 ± 1.7%
inhibition of TRPA1 current (hTRPA1): inhibited
channel open probability (hTRPV3; RR 20 μmol/L with carvacrol 300 μmol/L, from 26.9 ± 5.5%, n = 4): 0.5 ± 0.4%
single-channel conductance (hTRPV3; RR 20 μmol/L with carvacrol 300 μmol/L, from 175.2 ± 0.9 pS, n = 4): 122.8 ± 5.5 pS
